# From PubChem
# Mdm2-MdmX inh – inhibitors of human Mdm2-MdmX association, primary screen, cell-based, luminescence, split luciferase, SaOS-2, uHTS | AID 485346, 2010 | inhibition, % at 8 µM | SaOS-2 split-luciferase Mdm2/MdmX complementation | 330,000 tested, 3% active | Protein Mdm4 (Homo sapiens) + E3 ubiquitin-protein ligase Mdm2 (Homo sapiens), …;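 active = inhibition of at least 50% at 8 µM in the primary screen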
# Mdm2 ligase inh – MDM2-luciferase reporter signal enhancers, primary screen, MDM2 E3 ligase inhibitor project, cell-based, luminescence, 1536-well; signal enhancement, % at 5 µM; 210,000 tested, 0.11% active; E3 ubiquitin-protein ligase Mdm2 (Homo sapiens), Q00987; cell-based MDM2 ubiquitination luciferase reporter, 2 h; 0 = plate control, 100 = twice control, blank-subtracted;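 active = signal enhancement of 30% or more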;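 note: luminescence tracks abundance of the self-degrading MDM2-luciferase fusion protein; higher signal means inhibition of MDM2 E3 ligase activity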
#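 system = mammalian cells stably expressing self-ubiquitinating, self-degrading MDM2 E3–luciferase fusion | quantity = 2000 cells per well seeded | incubation = 4 h cell settling then 2 h compound exposure, 37 °C | signal = SteadyLite luminescence, 15 min reagent step | benchmarks = plate control and blank wells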
# Beta2AR agonist – beta2AR agonists driving receptor internalization, primary screen, cell-based, FAP fluorogen, flow cytometry; Beta-2 adrenergic receptor (Homo sapiens), P07550; Am2.2-beta2AR cells; response, % (no concentration beside the values); 340,000 tested, 0.43% active; AID 504454, 2011;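 active = response above a set limit, near 3 SD of response in nonfluorescent compounds, cut at about 42% in these data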
# Target sequence (P07550 whole entry, looked up): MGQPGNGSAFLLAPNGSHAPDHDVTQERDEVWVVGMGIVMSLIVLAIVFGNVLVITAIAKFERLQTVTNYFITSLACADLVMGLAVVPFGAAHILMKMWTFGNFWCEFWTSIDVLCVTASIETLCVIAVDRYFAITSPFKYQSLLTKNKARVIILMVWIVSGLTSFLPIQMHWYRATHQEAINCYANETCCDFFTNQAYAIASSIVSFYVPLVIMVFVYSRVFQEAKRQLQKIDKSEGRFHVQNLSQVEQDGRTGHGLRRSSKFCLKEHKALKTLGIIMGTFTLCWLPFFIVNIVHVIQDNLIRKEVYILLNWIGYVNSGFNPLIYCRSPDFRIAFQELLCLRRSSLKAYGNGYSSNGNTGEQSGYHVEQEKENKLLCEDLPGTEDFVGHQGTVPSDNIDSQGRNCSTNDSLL
# UPR CHOP act – activators of apoptotic CHOP UPR arm, primary screen, cell-based, CHO-CHOP luciferase reporter, luminescence, uHTS; UPR activation; percent of tunicamycin response over DMSO baseline; activation, % at 10 µM; 330,000 tested, 0.34% active;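 active = at 10 µM dose, activation of 40% or more, normalized to positive control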;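 note: 100% = tunicamycin at 10 µg/mL and 0% = DMSO alone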
#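 measured by = luciferase luminescence | assay system = CHO-CHOP cells, stable luciferase reporter of PERK-eIF2a-CHOP signalling | amount = 500 reporter cells seeded per well | timing = 6 h compound exposure at 37 °C after overnight seeding | controls = positive tunicamycin 10 µg/mL, negative DMSO alone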
# XBP1 UPR activ – activators of adaptive XBP1 UPR arm, primary screen, cell-based, CHO-XBP1 luciferase reporter, luminescence, uHTS. IRE1-XBP1 UPR activation; percent of tunicamycin response, DMSO as zero. 330,000 tested, 0.33% active. activation, % at 20 µM;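 active = versus positive control, 20 µM dose yields 30% or more activation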;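 note: 100% = tunicamycin at 10 µg/mL and 0% = DMSO only wells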
#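 Test system: CHO-XBP1 luciferase reporter cells | Buffer or medium: Serum-containing F12 medium, 10% FBS | Schedule: 6 h compound exposure at 37 °C, 5% CO2 | Detection: Steady-Glo luciferase glow luminescence, 10 min after reagent addition | Read-out basis: Activation, % of tunicamycin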
# Dynein transport – inhibitors of GR-EGFP nuclear translocation, primary screen, dynein cargo transport inhibitor project, imaging, high-content, 3617.4 mouse cells. z-score, hits read low. 220,000 tested, 0.47% active. test concentration mostly 20 µM; stimulated with dexamethasone, 1 µM; active compounds read low;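 active = plate z-score of nuclear minus cytoplasmic receptor signal below a set negative limit, without overly bright fluorescence or cell loss, cut at about -3.5 in these data, passing the limit was not always enough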;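 note: z-score of nuclear minus cytoplasmic ring GR-EGFP intensity difference per well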
#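 Buffer or medium – tet-free medium with charcoal-stripped serum · Signal – automated 10x imaging of fixed Hoechst-stained cells · Also added – dexamethasone agonist, 1.0 µM final, for 30 min · Incubation – induction 48 h, compound 1 h, agonist 30 min · Read-out – GR-EGFP nuclear translocation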
# Dynein inh conf – dynein cargo transport inhibitors, GR-EGFP translocation, confirmation, imaging, high-content imaging, GR-EGFP cells; calls only at 20 µM; shares compounds with Dynein transport; 1,000 tested, 69% active; 3617.4 GR-EGFP nuclear translocation imaging, dexamethasone-induced;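 active = inhibition of receptor movement into the nucleus at or above a set limit in both runs, with normal cell brightness and cell count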;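 note: dexamethasone at 1 µM final in well for 30 min; nuclear minus cytoplasmic GR-EGFP mean intensity difference in channel 2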
# CHOP UPR conf – activators of apoptotic CHOP UPR arm, confirmation, cell-based, CHO-CHOP luciferase reporter, single concentration | shares compounds with UPR CHOP act | CHO-CHOP cells, CHOP-luciferase reporter luminescence; percent of tunicamycin response, DMSO as zero | activation, % at 10 µM | 1,000 tested, 64% active; in the data active = activation above about 33%;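 note: 0% = DMSO wells and 100% = tunicamycin 10 µg/mL wells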
# UPR XBP1 confirm – IRE1-XBP1 UPR arm activators, confirmation, cell-based, CHO-XBP1 luciferase reporter, luminescence, single concentration; shares compounds with XBP1 UPR activ; activation, % at 20 µM; 1,000 tested, 63% active; AID 485299, 2010;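 active = reporter signal at least 30% of the positive control's activation in two or more of four replicate wells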;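 note: plate controls were DMSO negative control for no effect and tunicamycin 10 µg/mL positive control for full effect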
# Mdm2-MdmX conf – Mdm2-MdmX complex disruptors, retested hits, confirmation, luminescence, single concentration | shares compounds with Mdm2-MdmX inh | Mdm2-MdmX binding, luminescent assay | inhibition, % at 8 µM | 10,000 tested, 55% active; in the data active = inhibition above about 40%
# Full FLuc ctr – full-length luciferase signal inhibition, confirmation, counter-screen for Mdm2/MdmX interaction inhibitor project, cell-based, single concentration, SaOS-2; shares compounds with Mdm2-MdmX inh; SaOS-2 full-length luciferase counterscreen, luminescence; inhibition, % at 8 µM; 6,200 tested, 77% active; AID 504607, 2011;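 active = mean inhibition at 8 µM reaching about 37%, which flags the compound as non-specific, limit read from the data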;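 note: p53-null SaOS-2 cells with luciferase driven by a doxycycline-inducible promoter; compound on cells about two nights before reading with doxycycline added after day one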
# Numbers without * were called inactive; / = not tested or not shown; + = active, no number. Rows were chosen to be rich in hits. Some 3.7% of all compounds tested hit in one or more screens of this group.
SMILES,Mdm2-MdmX inh,Mdm2 ligase inh,Beta2AR agonist,UPR CHOP act,XBP1 UPR activ,Dynein transport,Dynein inh conf,Mdm2-MdmX conf,Full FLuc ctr,others
N#Cc1ccc(-c2cccnc2)nc1SCC(=O)Nc1sc2c(c1C#N)CCC2,10,17,13,0,10,0.18,/,/,/,
COC(=O)c1cc(=O)n(CCc2ccc(OC)cc2)c(=Nc2ccc(F)c(Cl)c2)s1,71*,-5,19,60*,10,-4.4*,+,-3,/,CHOP UPR conf=40*
CCC(C)NC(=O)C1CCN(S(=O)(=O)c2ccc(-n3cnnn3)cc2)CC1 (stereo unspecified),4,/,8,-1,1,/,/,/,/,
Cc1ccc(-c2csc(NCCn3c(-c4ccncc4)nc4ccccc43)n2)cc1,20,/,20,0,8,/,/,/,/,
O=[N+]([O-])c1cccc(N=Nc2ccc(O)cc2O)c1,/,/,16,/,/,/,/,/,/,
CN(CCCNC(=O)c1ccccc1F)CCCNC(=O)c1ccccc1F,5,/,-4,-2,-6,/,/,/,/,
Cc1cc(C)cc(OC(=O)CS(=O)c2ccc(C(F)(F)F)cc2[N+](=O)[O-])c1 (stereo unspecified),50*,/,52*,0,-3,-3.7*,+,40*,55*,
CCOC(=O)N1CCN(C(=O)C2CCC(=O)N(Cc3cccc(C(F)(F)F)c3)C2)CC1 (stereo unspecified),8,/,-5,1,-5,/,/,/,/,
O=[N+]([O-])c1c(NCCCO)cc(Sc2nc3ccccc3s2)c2nonc12,99*,-3,96*,-9,-7,-4.1*,+,56*,3,
Cc1cccnc1Nc1nc(-c2ccccn2)cs1,74*,-31,13,451*,11,-1.3,/,36,/,CHOP UPR conf=471*
CC1(C)COC(c2cc([N+](=O)[O-])ccc2Cl)=N1,-9,5,17,-2,-1,0.27,/,/,/,
Cc1ccnc(N/C=C(\C#N)c2nc(-c3cccc(Br)c3)cs2)c1,53*,6,-650,3,91*,-12,+,-5,/,UPR XBP1 confirm=94*
O=C(Nc1ccc(-c2csc(Nc3ccccc3)n2)cc1)c1cc([N+](=O)[O-])cc(C(F)(F)F)c1,41,-12,0,4,9,0.59,/,/,/,
CCSc1nc2ccccc2n1C(=O)/C=C\c1ccc(OC)c(OC)c1,100*,43*,51*,2,-2,-4.3*,+,100*,52*,
CC(=O)N1CCN(S(=O)(=O)c2cccc(C(=O)NNC(=O)c3ccc(Br)cc3)c2)CC1,/,/,-195,/,/,/,/,/,/,
COc1ccc(S(=O)(=O)Nc2ccccc2)cc1,-14,/,3,-1,-1,/,/,/,/,
CCC(C)[C@H]1CNCCN1CCc1cccc(F)c1 (stereo partly specified),-10,/,-3,-1,-2,/,/,/,/,
COCCCNc1c2c3c(cccc3[nH]c1=O)C(=O)c1ccccc1-2,57*,-7,-118,4,2,-4.9*,+,58*,86*,
CCn1cnc2cc(NC(=O)COc3ccc(C)cc3)ccc21,/,/,-1,/,/,/,/,/,/,
CCOC(=O)c1c(C)oc2c(F)c(F)c(F)c(F)c2c1=O,101*,-16,43*,2,-5,-4.6*,+,36,/,
CCCc1c(O)nc(SC2CC(=O)N(c3ccc(C)c(Cl)c3)C2=O)[nH]c1=O (stereo unspecified),16,/,-4,-1,-1,/,/,/,/,
O=C(c1nnsc1S(=O)c1ccc(Cl)cc1)N1CCOCC1 (stereo unspecified),99*,-28,29,-10,-10,-4.8*,+,94*,53*,
O=C(O)c1ccc(NC2=C(Cl)C(=O)c3ccccc3C2=O)cc1,100*,-12,96*,3,-6,-5.2*,+,91*,53*,
COc1ccccc1-c1nnc(Sc2nc([N+](=O)[O-])nn2C)o1,78*,2,-1,-1,-1,-4.1*,+,99*,50*,
CC1(C)COC(/C=C/c2cccc([N+](=O)[O-])c2)=N1,79*,-9,17,1,-3,-4.5*,+,72*,39*,
CCOC(=O)COc1ccc(/C=C/[N+](=O)[O-])c(OCC(=O)OCC)c1,100*,0,54*,358*,-6,-4.8*,+,70*,24,CHOP UPR conf=-10
O=c1cc(C(Cl)(Cl)Cl)oc2c1ccc1ccccc12,98*,-6,14,47*,163*,-4*,+,86*,52*,CHOP UPR conf=33*;UPR XBP1 confirm=286*
COc1ccc(-c2nn(CC(=O)NCCc3ccccc3)c(=S)n2C)cc1,8,4,-1,2,-2,-0.15,/,/,/,
Cc1cc(C(=O)Cn2ncc(Cl)c(Cl)c2=O)c(C)n1CC(F)(F)F,98*,-19,43*,96*,2,-5.1*,+,67*,2,CHOP UPR conf=62*
Cc1ccc2nc(Cl)c3nnnn3c2c1,97*,-19,87*,139*,-7,-5.2*,+,90*,11,CHOP UPR conf=-7
